This note sets out measurements from ChEMBL document CHEMBL4433236, “Synthesis and structure activity relationships of a series of 4-amino-1H-pyrazoles as covalent inhibitors of CDK14” (Bioorg Med Chem Lett, 2019).

In test [1] the target is Cyclin-dependent kinase 17 (Homo sapiens) (UniProt Q00537). As to the kind of experiment: Inhibition of CDK17 in human HCT116 cells at 1 uM incubated for 4 hrs by KINATIV live cell profiling protocol based assay. Summed up: (§1)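 Cellular kinase selectivity was profiled on the KiNativ platform, with compounds tested at 1 μM.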
Test [2] concerns the target Cyclin-dependent kinase 16 (Homo sapiens) (UniProt Q00536). Briefly: Inhibition of CDK16 in human HCT116 cells at 1 uM incubated for 4 hrs by KINATIV live cell profiling protocol based assay. Summed up:
as §1

Another test concerns HCT-116. Briefly: Antiproliferative activity against human HCT116 cells assessed as reduction in cell viability after 72 hrs by cell titer glo-based luminescence assay. The class given is functional. The note with it: HCT-116, 72 h. For orientation: ATP-based viability assays read luminescence as a measure of living cells.
For the next test, the target named is CDK2/Cyclin-Y (Homo sapiens, UniProt P24941+Q8ND76). Briefly: Inhibition of recombinant NanoLuc-tagged CDK2/cyclin Y expressed in human HCT116 cells at 1 uM incubated for 20 to 24 hrs by NanoBRET assay. The class given is cell-based.
Test [3] addresses Cyclin-dependent kinase 18 (Homo sapiens) (UniProt Q07002). As to the kind of experiment: Inhibition of CDK18 in human HCT116 cells at 1 uM incubated for 4 hrs by KINATIV live cell profiling protocol based assay. Summed up:
as §1

For test [4], the target named is Cyclin-dependent kinase 14/Cyclin-Y (Homo sapiens, UniProt O94921). Briefly: Inhibition of recombinant GST-tagged human full length CDK14/cyclin Y (2 to end residues) preincubated for 30 mins by Lantha screen eu binding assay. The class given is protein-complex assay. The essentials: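 CDK14 binding was measured in a LanthaScreen binding assay. IC50 is the average of three replicates, reported ± standard error.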

Test [5] deals with T1, Cyclin-dependent kinase 14 (Homo sapiens, UniProt O94921). Briefly: Inhibition of FLAG-tagged CDK14 (unknown origin) expressed in human HEK293 cells assessed as blocking of CDK14 pulldown at 500 to 1000 nM incubated for 4 hrs by biotinylated JNK-IN- based pull down assay. The class given is cell-based. Summed up: (§2)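 Cells were treated with compound at various doses for 4 h and then lysed. Lysates were incubated with biotinylated JNK-IN-7 and captured on streptavidin-coated beads. CDK14 capture was detected by western blot.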

The target in test [6] is T1, Cyclin-dependent kinase 14. Briefly: Inhibition of FLAG-tagged CDK14 (unknown origin) expressed in human HEK293 cells assessed as blocking of CDK14 pulldown incubated for 4 hrs by biotinylated JNK-IN- based pull down assay. The class given is cell-based. The essentials:
as §2

For test [7], the target named is T1, Cyclin-dependent kinase 14. Briefly: Inhibition of FLAG-tagged CDK14 (unknown origin) expressed in human HEK293 cells assessed as blocking of CDK14 pulldown up to 1000 nM incubated for 4 hrs by biotinylated JNK-IN- based pull down assay. The class given is cell-based. The essentials:
as §2

By inhibition is commonly meant the relative decrease from the control value, in per cent. As a reminder, the IC50 is the concentration needed to halve the response being measured.

Activity calls are given as the source filed them. No cut-off for these calls is given here.

T1 sequence (O94921 whole entry): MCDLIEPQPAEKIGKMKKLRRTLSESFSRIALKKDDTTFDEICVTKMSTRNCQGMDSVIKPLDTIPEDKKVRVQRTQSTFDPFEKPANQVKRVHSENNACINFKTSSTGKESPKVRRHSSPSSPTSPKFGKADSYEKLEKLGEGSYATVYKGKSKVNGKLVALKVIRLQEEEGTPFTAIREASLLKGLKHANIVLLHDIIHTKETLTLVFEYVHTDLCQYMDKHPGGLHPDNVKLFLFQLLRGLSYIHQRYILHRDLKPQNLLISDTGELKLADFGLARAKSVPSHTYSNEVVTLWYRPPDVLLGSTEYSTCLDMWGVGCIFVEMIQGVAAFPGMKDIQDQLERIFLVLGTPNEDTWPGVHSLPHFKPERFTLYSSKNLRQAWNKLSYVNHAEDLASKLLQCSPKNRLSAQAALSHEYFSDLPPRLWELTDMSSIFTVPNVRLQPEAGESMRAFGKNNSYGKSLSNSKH
Chain of Cyclin-dependent kinase 14/Cyclin-Y (O94921 whole entry): as above
Chain of Cyclin-dependent kinase 14/Cyclin-Y (Q8ND76 whole entry, further chain): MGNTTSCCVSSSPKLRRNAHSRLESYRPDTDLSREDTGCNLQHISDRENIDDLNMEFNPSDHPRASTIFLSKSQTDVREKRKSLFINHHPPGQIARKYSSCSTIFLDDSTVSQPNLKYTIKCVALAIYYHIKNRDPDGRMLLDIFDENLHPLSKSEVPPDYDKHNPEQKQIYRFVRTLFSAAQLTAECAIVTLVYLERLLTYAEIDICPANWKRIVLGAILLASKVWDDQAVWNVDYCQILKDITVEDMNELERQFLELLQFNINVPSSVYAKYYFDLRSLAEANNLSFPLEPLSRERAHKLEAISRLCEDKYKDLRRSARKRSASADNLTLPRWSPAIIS
Chain of Cyclin-dependent kinase 18 (Homo sapiens) (Q07002 whole entry): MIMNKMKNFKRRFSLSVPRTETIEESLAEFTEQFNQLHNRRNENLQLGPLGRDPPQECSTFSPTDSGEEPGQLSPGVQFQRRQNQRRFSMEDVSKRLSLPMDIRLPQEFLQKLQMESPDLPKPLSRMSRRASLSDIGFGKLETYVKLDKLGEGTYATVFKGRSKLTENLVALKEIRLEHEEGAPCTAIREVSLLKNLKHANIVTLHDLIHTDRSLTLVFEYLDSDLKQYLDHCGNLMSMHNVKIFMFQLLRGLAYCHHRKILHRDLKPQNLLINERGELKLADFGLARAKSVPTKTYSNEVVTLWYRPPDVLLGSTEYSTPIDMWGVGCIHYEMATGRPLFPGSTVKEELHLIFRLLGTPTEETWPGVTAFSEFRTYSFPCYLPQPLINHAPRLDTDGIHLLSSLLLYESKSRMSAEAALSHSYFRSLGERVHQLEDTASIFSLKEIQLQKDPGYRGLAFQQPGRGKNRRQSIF
Chain of Cyclin-dependent kinase 17 (Homo sapiens) (Q00537 whole entry, looked up): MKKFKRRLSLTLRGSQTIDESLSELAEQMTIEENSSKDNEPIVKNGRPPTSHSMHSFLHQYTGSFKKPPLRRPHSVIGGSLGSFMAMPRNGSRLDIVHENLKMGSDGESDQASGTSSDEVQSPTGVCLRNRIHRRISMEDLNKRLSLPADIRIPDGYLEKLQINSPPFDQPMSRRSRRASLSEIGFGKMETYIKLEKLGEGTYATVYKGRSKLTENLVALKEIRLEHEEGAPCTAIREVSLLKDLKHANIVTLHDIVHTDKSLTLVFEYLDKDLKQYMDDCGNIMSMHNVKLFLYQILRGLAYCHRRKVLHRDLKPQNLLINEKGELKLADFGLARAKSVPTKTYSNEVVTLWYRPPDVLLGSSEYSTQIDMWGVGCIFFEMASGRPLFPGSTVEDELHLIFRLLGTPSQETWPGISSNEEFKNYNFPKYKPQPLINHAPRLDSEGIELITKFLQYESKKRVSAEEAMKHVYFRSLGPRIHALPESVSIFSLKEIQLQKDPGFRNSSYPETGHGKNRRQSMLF
Chain of Cyclin-dependent kinase 16 (Homo sapiens) (Q00536 whole entry): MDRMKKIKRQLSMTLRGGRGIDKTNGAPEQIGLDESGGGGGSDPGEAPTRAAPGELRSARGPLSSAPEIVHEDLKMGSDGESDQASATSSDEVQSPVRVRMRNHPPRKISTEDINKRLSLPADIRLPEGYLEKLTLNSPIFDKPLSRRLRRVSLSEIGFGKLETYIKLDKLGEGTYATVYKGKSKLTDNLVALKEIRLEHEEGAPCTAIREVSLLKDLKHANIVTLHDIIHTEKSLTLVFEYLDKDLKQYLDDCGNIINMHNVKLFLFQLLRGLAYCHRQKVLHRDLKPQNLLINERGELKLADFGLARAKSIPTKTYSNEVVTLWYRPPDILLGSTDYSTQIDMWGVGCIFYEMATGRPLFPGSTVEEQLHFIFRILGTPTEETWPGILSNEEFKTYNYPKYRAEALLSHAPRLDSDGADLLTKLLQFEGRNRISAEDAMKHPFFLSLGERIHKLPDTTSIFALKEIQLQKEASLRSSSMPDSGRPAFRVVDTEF

In the case of `CN(C)C/C=C/C(=O)Nc1cccc(S(=O)(=O)N2CCC(NC(=O)c3n[nH]cc3NC(=O)c3c(Cl)cc(Cl)cc3Cl)CC2)c1`, the inhibition in test [1] was over 75%; in test [2], over 90%; in [3] it was over 75%. Moreover, the 50% inhibitory concentration (IC50) with HCT-116 was 1140 to 5900 nM; on CDK2/Cyclin-Y, 256 nM.
Regarding `C=CC(=O)Nc1cccc(C(=O)N2CCC(NC(=O)c3n[nH]cc3NC(=O)c3c(Cl)cccc3Cl)CC2)c1`, the IC50 in test [4] worked out at 45 nM; in the test on HCT-116, 32 nM. The inhibition entry in test [5] was “Active”.
Consider `CN(C)C/C=C/C(=O)Nc1cccc(C(=O)Nc2ccc(NC(=O)c3n[nH]cc3NC(=O)c3c(Cl)cccc3Cl)cc2)c1`, for which the inhibition entry in test [5] was “Active”. Moreover, the 50% inhibitory concentration (IC50) in test [6] is 1000 nM; in the test with HCT-116, 38 nM.
As to `Cc1cc(NC(=O)c2cccc(NC(=O)/C=C/CN(C)C)c2)ccc1NC(=O)c1n[nH]cc1NC(=O)c1c(Cl)cccc1Cl`, the half-inhibitory concentration (IC50) in test [4] is over 1000 nM; in the test on HCT-116, 320 nM.
For `CN(C)C/C=C/C(=O)Nc1cccc(S(=O)(=O)N2CCC(NC(=O)c3n[nH]cc3NC(=O)c3ccccc3)CC2)c1`, the values for the concentration for half-maximal inhibition (IC50) (in test [4]; in test [6]; in the test on HCT-116) were 3 nM, 1000 nM and 440 nM, respectively.
Consider `CN(C)CC/C=C/C(=O)Nc1ccc(S(=O)(=O)N2CC[C@@H](NC(=O)c3n[nH]cc3NC(=O)c3c(Cl)cccc3Cl)C2)cc1`, for which the 50% inhibitory concentration (IC50) in test [4] was 41 nM; in test [6], over 1000 nM; in the test with HCT-116 it was over 10000 nM. Also, in test [7], the inhibition result is “Active”.
`C=CC(=O)Nc1cccc(C(=O)Nc2ccc(NC(=O)c3n[nH]cc3NC(=O)c3c(Cl)cccc3Cl)c(C)c2)c1`: the IC50 in test [4] is over 1000 nM.
